According to ChEMBL document CHEMBL4428106, “Synthesis, biological evaluation and molecular docking study of N-arylbenzo[d]oxazol-2-amines as potential α-glucosidase inhibitors” (Bioorg Med Chem, 2016):

Experiments:
[1] = Inhibition of baker's yeast alpha-glucosidase using p-nitrophenyl-alpha D-glucopyranoside as substrate preincubated for 15 mins followed by substrate addition measured after 30 mins by spectrophotometric analysis; parameters: species or system Saccharomyces cerevisiae
Method in brief: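 Enzyme 0.1 U/mL preincubated with test compounds at various concentrations (DMSO, final 5% v/v) in 0.1 M phosphate buffer pH 6.8, 37 C, 15 min; 1.25 mM p-nitrophenyl α-D-glucopyranoside then added, 30 min at 37 C; absorbance read at 405 nm. DMSO-only control; triplicates. % inhibition = (1-∆Asample/∆Acontrol)*100; IC50 = concentration giving 50% inhibition.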

Saccharomyces cerevisiae = test: Potency index, ratio of acarbose IC50 to compound IC50 for baker's yeast alpha-glucosidase
[2] = Non-competitive inhibition of baker's yeast alpha-glucosidase using p-nitrophenyl-alpha D-glucopyranoside as substrate preincubated for 15 mins followed by substrate addition measured after 30 mins by Lineweaver-Burk plot analysis; parameters: species or system Saccharomyces cerevisiae
Method in brief: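 Kinetics: inhibitor at 0, 10, 20, 30, 40 and 50 μM against p-nitrophenyl α-D-glucopyranoside at 0.25, 0.5, 1 and 2 mM. Inhibition type assigned from Lineweaver-Burk plots (changes in Vmax and Km); Ki estimated from replot of slope versus inhibitor concentration.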

Row | IC50 [1] [µM] | Ratio IC50 (Saccharomyces cerevisiae) | Ki [2] [µM] | SMILES
1 | 120 |  |  | FC(F)(F)c1cccc(Nc2nc3ccccc3o2)c1
2 | 80.4 |  |  | Clc1ccc(Nc2nc3ccccc3o2)cc1
3 | > 200 |  |  | CCOc1ccc(Nc2nc3ccccc3o2)cc1
4 | > 200 |  |  | Cc1ccccc1Nc1nc2ccccc2o1
5 | > 200 |  |  | Cc1ccc(Nc2nc3ccccc3o2)c(C)c1
6 | 32.5 | 25 | 31.3 | c1ccc(Oc2ccc(Nc3nc4ccccc4o3)cc2)cc1
7 | 68.4 |  |  | Fc1ccc(Nc2nc3ccccc3o2)cc1
8 | > 200 |  |  | c1ccc(Nc2nc3ccccc3o2)cc1
9 | 44.4 |  |  | Clc1ccc(Nc2nc3ccccc3o2)c(Cl)c1
10 | > 200 |  |  | Cc1cccc(Nc2nc3ccccc3o2)c1
11 | > 200 |  |  | COc1ccc(Nc2nc3ccccc3o2)cc1
12 | 65 |  |  | CCOc1ccccc1Nc1nc2ccccc2o1
13 | > 200 |  |  | Cc1ccc(Nc2nc3ccccc3o2)cc1
